In ChEMBL document CHEMBL1649344, “Abyssomicin I, a modified polycyclic polyketide from Streptomyces sp. CHI39” (2010):
Converted amounts (≈) assume the structure as drawn. The source made the active and inactive calls. The calls are words filed in the database; no cut-off is given here.

Tests used:
Micrococcus luteus [1] = test: Antimicrobial activity against Micrococcus luteus ATCC 9343 after 20 hrs; assay type: functional; conditions: ATCC 9343, 20 h
In short: (§1)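 Broth microdilution in Mueller Hinton broth. Test bacteria are pre-grown 20 h at 30 °C on a reciprocal shaker, pelleted, and resuspended in saline at 1 × 10^5 cells/mL. Each well holds medium, cell suspension (1:10 of the well volume) and sample in DMSO. Plates are incubated 20 h at 30 °C, then growth is read as absorbance at 650 nm.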

Staphylococcus aureus [2] = test: Antimicrobial activity against Staphylococcus aureus IFO12732 after 20 hrs; assay type: functional; conditions: IFO12732, 20 h; in short: as §1
Escherichia coli = test: Antimicrobial activity against Escherichia coli NIH-JC2 at 100 uM after 20 hrs; assay type: functional, organism-based
In short: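 E. coli is grown in Mueller Hinton broth for 20 h at 30 °C with shaking, spun down, and brought to 1 × 10^5 cells/mL in saline. This suspension is mixed in wells with medium and DMSO sample solution. The plate is incubated 20 h at 37 °C and growth is read at 650 nm.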

Bacillus subtilis [3] = test: Antimicrobial activity against Bacillus subtilis PCI219 after 20 hrs; assay type: functional; conditions: PCI219, 20 h; in short: as §1
Candida albicans = test: Antimicrobial activity against Candida albicans IFO1594 at 100 uM after 20 hrs; assay type: functional, organism-based
In short: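 C. albicans is cultured in yeast nitrogen base with 2% glucose for 20 h at 30 °C, harvested, and suspended in saline at 1 × 10^5 cells/mL. The suspension is combined in wells with the same medium and sample in DMSO. After 20 h at 30 °C, absorbance at 650 nm gives growth.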

Micrococcus luteus [4] = test: Antimicrobial activity against Micrococcus luteus ATCC 9343 at 100 uM after 20 hrs; assay type: functional, organism-based; in short: as §1
Staphylococcus aureus [5] = test: Antimicrobial activity against Staphylococcus aureus IFO12732 at 100 uM after 20 hrs; assay type: functional, organism-based; in short: as §1
Bacillus subtilis [6] = test: Antimicrobial activity against Bacillus subtilis PCI219 at 100 uM after 20 hrs; assay type: functional, organism-based; in short: as §1

Structure (SMILES)	MIC (Micrococcus luteus [1]) [µg/mL]	MIC (Staphylococcus aureus [2]) [µg/mL]	Activity (Escherichia coli)	MIC (Bacillus subtilis [3]) [µg/mL]	Activity (Candida albicans)	Activity (Micrococcus luteus [4])	Activity (Staphylococcus aureus [5])	Activity (Bacillus subtilis [6])
C[C@@H]1CCC(=O)C2=C3O[C@@]4(C)[C@H](C)C[C@@]3(OC2=O)[C@H](/C=C/C1=O)[C@H]4O	29 (≈ 83.7 µM)	29 (≈ 83.7 µM)	inactive	29 (≈ 83.7 µM)	inactive	–	–	–
C[C@@H]1CCC(=O)C2=C3O[C@@]4(C)[C@H](C)C[C@@]3(OC2=O)[C@H](/C=C/[C@H]1O)[C@H]4O	–	–	inactive	–	inactive	inactive	inactive	inactive
